# Most compounds without a hit are left out; they make up all but 2.3% or so of the library.
# MEKK2mut PB1 HTS – signal of MEK5 binding to mutant human MEKK2 PB1 domain; bead flow cytometry, Alexa488-MEK5 binding to MEKK2 mutant; actives 0.35% (n = 290,000); percent response, % at 10 µM; in the data active = percent response above about 24%, passing the limit was not always enough
# MEKK2wt PB1 HTS – raises or lowers MEK5 binding to wildtype human MEKK2 PB1 domain; binding response (% of control), % at 10 µM; AID 1531; Q9Y2U5; actives 1.1% (n = 290,000); bead flow cytometry, Alexa488-MEK5 binding to MEKK2 WT; actives lie on both sides; in the data active = binding response below about 67% or above about 130%
# Arrestin-AP2 inh – inhibitors of human beta-arrestin and AP2 interaction; FITC-arrestin peptide / GST-AP2 beads, flow cytometry; AP2 beta2 appendage carries R879A mutation; inhibition, % at 10 µM; actives 0.31% (n = 340,000);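 active = inhibition above a set limit, near 3 SD of compounds lacking own fluorescence, cut at about 54% in these data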;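 also: plate controls were DMSO wells for no effect and 5 µM unlabelled arrestin peptide for full effect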
#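 Test system: GST-tagged AP2 beta2-adaptin appendage (R879A) on 4 µm glutathione beads; also added: fluorescein-tagged arrestin peptide at 50 nM final; timing: 12 min plus 1 h, RT; signal: flow cytometry, FL1 (488/535 nm); read-out: percent drop in bead-associated FITC signal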
# MEKK3 PB1 HTS – raises or lowers MEK5 binding to the human MEKK3 PB1 domain | bead-based flow cytometry, Alexa488-MEK5 binding to MEKK3; actives lie on both sides; 0 = blocked by unlabeled MEK5, 100 = vehicle | actives 1.4% (n = 290,000) | binding response (% of control), % at 10 µM | AID 1529;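 active = binding response more than 3 SD above or below the average of its plate-row segment, actives on both sides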;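 also: Alexa488 bead fluorescence after subtracting the streptavidin-only scavenger bead signal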
# Target sequence (Q99759 whole entry, looked up, the tested form may be a part): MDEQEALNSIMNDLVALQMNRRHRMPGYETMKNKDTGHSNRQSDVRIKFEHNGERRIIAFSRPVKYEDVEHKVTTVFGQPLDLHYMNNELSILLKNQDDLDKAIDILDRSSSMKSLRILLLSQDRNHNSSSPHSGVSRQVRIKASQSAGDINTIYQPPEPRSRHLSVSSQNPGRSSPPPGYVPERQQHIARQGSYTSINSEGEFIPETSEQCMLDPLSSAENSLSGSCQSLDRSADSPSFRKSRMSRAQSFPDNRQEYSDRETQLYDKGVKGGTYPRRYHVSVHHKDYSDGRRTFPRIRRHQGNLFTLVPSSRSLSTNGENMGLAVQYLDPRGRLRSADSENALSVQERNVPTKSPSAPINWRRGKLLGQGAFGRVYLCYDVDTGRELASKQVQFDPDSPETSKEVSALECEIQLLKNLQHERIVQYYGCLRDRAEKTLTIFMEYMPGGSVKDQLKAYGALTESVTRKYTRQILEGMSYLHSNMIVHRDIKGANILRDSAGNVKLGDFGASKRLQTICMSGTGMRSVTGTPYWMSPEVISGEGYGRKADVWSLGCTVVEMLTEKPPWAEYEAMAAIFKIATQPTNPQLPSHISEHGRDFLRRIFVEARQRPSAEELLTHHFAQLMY
# Arr-AP2 CP1 – human beta-arrestin and AP2 interaction inhibition, cherry pick | actives 2% (n = 1,300) | GST-AP2 beads, FITC arrestin peptide binding, flow cytometry; GST-fused beta2-adaptin appendage, R879A mutant | inhibition, % at 10 µM | shares compounds with Arrestin-AP2 inh;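 active = inhibition above a set limit, roughly 3 SD of non-fluorescent compound noise, cut at about 38% in these data; inactive = inhibition at or below that limit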;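 also: loss of bead fluorescence from 50 nM FITC arrestin peptide bound to appendage; 0% = negative control wells and 100% = excess unlabelled arrestin peptide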
# GST GSH counter – counter-screen for beta-arrestin AP2 inhibitors: GST-GSH bead binding | inhibition, % at 10 µM | GST-fluorescein binding to GSH beads, fluorescence | actives 2% (n = 1,300) | shares compounds with Arrestin-AP2 inh;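 active = inhibition above 50%, about 3 SD of the inhibition seen with non-fluorescent compounds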;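 also: fluorescein maleimide labelled GST captured on 4 micron glutathione beads; higher means more loss of bead fluorescence from quenching or blocked binding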
# * = called active by the depositor; x = no result given.
SMILES,MEKK2mut PB1 HTS,MEKK2wt PB1 HTS,Arrestin-AP2 inh,MEKK3 PB1 HTS,Arr-AP2 CP1,GST GSH counter
CC(C)(C)OC(=O)C(C)(C)O/N=C(\C(=O)O)c1csc(N)n1,-2.0,94.0,3.5,80.0,x,x
COc1ccc(C(O)P(=O)(O)CCc2ccccc2)cc1 (configuration not stated),0.0,97.0,61.6*,98.0,8.3,-5.8
C[C@H](CO)N1C[C@H](C)[C@@H](CN(C)Cc2ccncc2)Oc2c(cccc2N(C)C)C1=O,x,x,3.7,x,x,x
Oc1[nH]c2c(Cl)cc(Cl)cc2c1N=NC(=S)NCC1CCCO1 (configuration not stated),14.0,81.0,103.9*,98.0,19.8,1.2
CCCNS(=O)(=O)c1cc(CN2C(=O)c3cccnc3C2=O)ccc1OC,0.0,101.0,8.7,103.0,x,x
CC1CCN(CCCNC(=O)c2ccc(CS(=O)(=O)Cc3ccccc3F)o2)CC1,11.0,104.0,1.1,107.0,x,x
COc1ccc(NC(=O)Nc2cnccn2)c(OC)c1,4.0,104.0,-5.7,102.0,10.9,-5.0
COc1ccc(C(=O)NCCCn2cccn2)cc1OC1CCN(C(C)=O)CC1,-4.0,93.0,-6.9,95.0,x,x
COC(=O)C1=C(C)Nc2[nH]c(=S)[nH]c(=O)c2C1c1ccc(O)cc1 (configuration not stated),-1.0,99.0,-2.3,102.0,x,x
CC12CCC(=O)N1C(C(=O)OCC(=O)Nc1cccc(Br)c1)CS2 (configuration not stated),-2.0,101.0,-20.4,104.0,1.4,-3.6
CC(C)(C)NC(=O)C(c1ccccn1)N(C(=O)C1CSC(=O)C1)c1ccc(F)cc1 (configuration not stated),1.0,103.0,-4.5,97.0,x,x
CC1=Nc2nc(N3CCCCC3)c(C#N)c3c4c(nc(c23)N1)N(c1ccc(C(C)C)cc1)C(=O)C4,-1.0,105.0,-1.6,107.0,x,x
COc1ccccc1OCCSc1nc2ccccc2c(=O)[nH]1,3.0,107.0,46.3,107.0,x,x
O=C(CCl)N(O)c1ccc(C=Cc2ccccc2)cc1,x,x,4.6,x,x,x
C/C(=N\NC(=O)c1cc(-c2ccncc2)nc2ccccc12)c1ccc(N2CCOCC2)cc1,3.0,107.0,111.0*,108.0,-12.6,0.1
COCCn1c(SCC(=O)Nc2ccc(S(=O)(=O)N(C)C)cc2)nc2ccccc21,0.0,101.0,56.6*,102.0,0.5,-11.7
Cc1nc(C)c(-c2ccc(SCc3ccccc3F)nn2)s1,6.0,105.0,-2.4,103.0,x,x
Cc1ccc(C(=O)NCC(=O)OCC(=O)c2c(N)n(C)c(=O)n(C)c2=O)s1,x,x,74.7*,x,-11.5,2.6
O=C(Nc1ccc(F)cc1)c1cccnn1,6.0,101.0,8.3,103.0,x,x
O=[N+]([O-])C(/C=C(/Cl)[N+](=O)[O-])=C(N1CCCCC1)N1CCCCC1,4.0,102.0,-1.5,102.0,x,x
CC/C(=N\N=C1\SC(C)C(=O)N1Cc1ccco1)c1ccccc1 (configuration not stated),-1.0,103.0,59.3*,132.0,5.1,-7.3
Cc1cc(Br)ccc1OCCNCc1ccccc1,19.0,126.0,55.9*,103.0,-1.8,-13.2
CCOc1ccccc1CNC(=O)CCCn1ncn2c(cc3occc32)c1=O,-6.0,97.0,64.1*,98.0,8.9,1.0
COc1ccc(CNCc2ccc(C(F)(F)F)cc2)cc1OC,8.0,110.0,6.3,108.0,x,x
Cc1cccc(NC(=O)CN(C)C(C)C(=O)Nc2ccc(S(=O)(=O)N3CCCC3)cc2)c1C (configuration not stated),x,x,3.6,x,x,x
SMILES,MEKK2mut PB1 HTS,MEKK2wt PB1 HTS,Arrestin-AP2 inh,MEKK3 PB1 HTS,Arr-AP2 CP1,GST GSH counter
CN1CCCN(C(=O)CSc2ccccc2)CC1,5.0,107.0,41.4,103.0,x,x
COc1ccc(OC)c(-c2csc(NC(=O)CN3C(=O)NC4(CCCC4)C3=O)n2)c1,x,x,67.7*,x,1.3,-0.6
C#CCOCCOCCOCCNc1nc(N2CCOCC2)nc(N2CCN(C(=O)[C@H]([C@@H](C)CC)n3cc([C@@H](N)CO)nn3)CC2)n1,8.0,106.0,1.5,107.0,x,x
O=C1NC(=O)C(c2ccccc2)(C2CCCC2)N1 (configuration not stated),x,x,19.4,x,x,x
CCC(C)[C@H](N)c1cn([C@@H](Cc2ccc(O)cc2)C(=O)N2CCNCC2)nn1 (some centres not stated),4.0,101.0,22.6,103.0,x,x
CCC[C@@H](NS(=O)(=O)c1ccc(C)cc1)C(=O)Oc1ccc2c3c(c(=O)oc2c1)CCC3,6.0,103.0,56.5*,102.0,-4.5,-4.2
COc1ccc(C(=O)/C=C/Nc2ccc(S(=O)(=O)Nc3onc(C)c3C)cc2)cc1,-1.0,100.0,2.5,98.0,x,x
Cc1cc(-c2ccc(C(C)C)c(S(=O)(=O)N3CCC(C)CC3)c2)on1,-4.0,101.0,57.6*,104.0,7.5,-6.5
CC(C)n1ncc2c(C(=O)N3CCN(Cc4ccc(Br)s4)CC3)cc(C3CC3)nc21,x,x,3.8,x,x,x
Cc1ccc(NC(=O)CSCC(=O)N2CCN(c3cccc(C(F)(F)F)c3)CC2)cc1,x,x,-7.2,x,x,x
CCOc1cc2[nH]c(=S)n(Cc3ccc(C(=O)NCC(OC)OC)cc3)c(=O)c2cc1OCC,6.0,99.0,-7.2,102.0,x,x
N#Cc1ccc(CSc2ccccn2)c(Cl)c1,2.0,101.0,63.2*,99.0,-6.2,-7.1
CC(C)CNC(=S)Nc1ccccc1F,0.0,104.0,2.5,94.0,x,x
O=C(CSc1cn[nH]n1)Nc1ccccc1C(=O)O,0.0,102.0,25.5,101.0,x,x
O=C(c1ccc2ncsc2c1)N1CCN(c2ccc(O)cc2)CC1,-3.0,96.0,64.8*,95.0,-8.7,-12.0
COc1ccc(C(C)=O)cc1CSc1nc2ccccc2c(=O)n1-c1ccccc1,9.0,105.0,1.9,97.0,x,x
CN(C(=O)COC(=O)c1cc(-c2ccc(Cl)s2)nc2ccccc12)C1CCS(=O)(=O)C1 (configuration not stated),-8.0,93.0,63.7*,95.0,13.3,-1.9
Cn1c(N)c(C(=O)COC(=O)CCC2CCCCC2)c(=O)n(C)c1=O,-3.0,97.0,55.4*,98.0,1.8,5.7
Cc1cccc(C)c1NC(=O)CN(C)C(=O)c1cccc(NS(=O)(=O)c2ccccc2)c1,x,x,59.4*,x,-10.6,-1.3
CCOC(=O)c1cnc2ccccc2c1NCCO,-3.0,99.0,5.0,87.0,x,x
CCC(=O)c1ccc(OCC(=O)Nc2ccc3c(c2)OCCO3)cc1,x,x,7.8,x,-3.6,-3.6
O=C(Cn1cc(COc2c(F)c(F)cc(F)c2F)nn1)c1ccc(O)cc1,x,x,-17.1,x,x,x
